According to ChEMBL document CHEMBL1126613, “Centrally acting serotonergic agents. Synthesis and structure-activity relationships of C-1- or C-3-substituted derivatives of 8-hydroxy-2-(di-n-propylamino)tetralin” (J Med Chem, 1993):
Where “and” joins values, the source holds several entries; their conditions need not be identical. Equal entries are not always repeated.

Key:
Mus musculus [1] = assay: Tested in vivo for the effective dose administered orally in mouse hypothermia assay; assay type: functional; details: po
Outline: (§1)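 Charles River CF-1 mice (18-22 g, 4 per dose), housed individually 20 min before testing. Rectal temperature taken before dosing and 20 min after (sc 0.1 mL; oral 0.2 mL by gavage needle). A drop of ≥2 °F counted as positive. Doses started at 30 mg/kg and fell by half-log until 0/4 responded.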

Mus musculus [2] = assay: In vivo effective dose administered subcutaneously in mouse hypothermia assay.; assay type: functional; details: sc; outline: as §1
Mus musculus [3] = assay: Behavioral time in mouse face to face assay at 0.3 umol/kg administered perorally; assay type: functional
Outline: (§2)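 Male CF-1 mice (Charles River, 19-29 g), 8 pairs per dose, dosed sc, ip or orally in 0.25% methylcellulose or 0.1% citric acid; 30 min absorption housed with familiar partner. Pairs from different home cages placed in small litter-floored cage; face-to-face interaction duration scored visually for 3 min. Wilcoxon rank sum (two-tailed) vs daily control, p < 0.05.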

Mus musculus [4] = assay: Behavioral time in mouse face to face assay at 0 umol/kg administered perorally; assay type: functional; outline: as §2
Rattus norvegicus [5] = assay: Effect on the synthesis rate of dopamine (DOPA) accumulation at the dose of 9.7 umol/kg in the rat ventral limbic brain region; assay type: functional, Limbic system
Outline: (§3)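 Male Sprague-Dawley rats dosed sc with drug or vehicle at time zero. NSD 1015 (100 mg/kg ip) given 15 min later to block aromatic decarboxylase. Brain DOPA and 5-HTP measured by electrochemical detection with peak integration. Expressed as percent change from NSD 1015 plus saline controls. Control and test groups N = 6 each, compared by unpaired t test.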

Rattus norvegicus [6] = assay: Effect on the synthesis rate of 5 HTP accumulation at the dose of 9.7 umol/kg in the rat ventral limbic brain region; assay type: functional, Limbic system; outline: as §3
Mus musculus [7] = assay: In vivo effective dose administered orally in mouse hypothermia assay (approximate ED50).; assay type: functional; details: po; outline: as §1
Mus musculus [8] = assay: Tested in vivo for the maximum temperature decrease in mouse hypothermia assay.; assay type: functional
Outline: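 CF-1 mice (18-22 g, 4 per dose), dosed sc or orally. Rectal temperature measured before dosing and 20 min after. The mean maximum temperature drop (°F) at 20 min after any dose is recorded as an efficacy index.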

Felis catus [9] = species on record: Felis catus; assay: Maximum decrease observed; assay type: functional; set-up: unit not given here
Felis catus [10] = assay: Maximum decrease on arterial blood pressure at 1 mg/kg; assay type: functional
Outline: (§4)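 Adult cats (2.5-4.0 kg) anesthetized with ketamine 11 mg/kg im, then chloralose 80 mg/kg iv. Femoral artery cannulated for blood pressure, femoral vein for drug. Ventilated, paralyzed with gallamine 4 mg/kg iv, rectal temperature held at 37-38 °C. Cumulative iv doses given at 20-min intervals. Maximum decrease reported following a 1 mg/kg iv dose.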

Felis catus [11] = assay: (§5) Dose on arterial blood pressure (BP) in anesthetized cat; assay type: functional; outline: as §4
Felis catus [12] = species on record: Felis catus; assay: Dose at which the SND has been reduced to 50% of the pretreatment value; assay type: functional
Outline: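 Adult cats (2.5-4.0 kg), ketamine 11 mg/kg im then chloralose 80 mg/kg iv, ventilated, gallamine-paralyzed, rectal temperature 37-38 °C. Sympathetic nerve discharge quantified by cumulative integration. Cumulative iv doses were given at 20-min intervals. Value is the dose reducing discharge to 50% of pretreatment.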

Mus musculus [13] = assay: Behavioral time in mouse face to face assay at 32.5 umol/kg administered perorally; assay type: functional; outline: as §2
Mus musculus [14] = assay: Behavioral time in mouse isolation-induced aggression assay at 9.7 umol/kg administered perorally; assay type: functional
Outline: (§6)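 Male CF-1 mice. Residents were isolated singly for at least 1 month; group-housed intruders were kept 4-6/cage. Mice weighed 28-30 g at first test. Residents got drug ip or orally in 0.25% methylcellulose or 0.1% citric acid 30 min before an untreated intruder was introduced. Latency to fighting was recorded, capped at 600 s. Dosing was blind, 6/group (vehicle n = 12), Wilcoxon rank sum.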

Mus musculus [15] = assay: Behavioral time in mouse face to face assay at 3.2 umol/kg administered perorally; assay type: functional; outline: as §2
Mus musculus [16] = assay: Behavioral time in mouse isolation-induced aggression assay at 0 umol/kg administered perorally; assay type: functional; outline: as §6
Mus musculus [17] = assay: Behavioral time in mouse isolation-induced aggression assay at 32.5 umol/kg administered perorally; assay type: functional; outline: as §6
Rattus norvegicus [18] = assay: Effect on the synthesis rate of dopamine (DOPA) accumulation at the dose of 3.2 umol/kg in the rat ventral limbic brain region; assay type: functional, Limbic system; outline: as §3
Rattus norvegicus [19] = assay: Effect on the synthesis rate of 5 HTP accumulation at the dose of 3.2 umol/kg in the rat ventral limbic brain region; assay type: functional, Limbic system; outline: as §3
Rattus norvegicus [20] = species on record: Rattus norvegicus; assay: Effect on the synthesis rate of dopamine (DOPA) accumulation at the dose of […] in the rat ventral limbic brain region; assay type: functional, Limbic system
Rattus norvegicus [21] = species on record: Rattus norvegicus; assay: Effect on the synthesis rate of 5 HTP accumulation at the dose of […] in the rat ventral limbic brain region; assay type: functional, Limbic system
Felis catus [22] = assay: Effect on arterial blood pressure (BP) in anesthetized cat; assay type: functional; outline: as §4
Felis catus [23] = assay: as §5; assay type: functional; remark: listed apart in the source
Mus musculus [24] = assay: Behavioral time in mouse face to face assay at 30 umol/kg administered subcutaneously; assay type: functional
Outline: (§7)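 Male CF-1 mice (19-29 g), 8 pairs per dose, dosed sc, ip or orally in 0.25% methylcellulose or 0.1% citric acid. Pairs from the same home cage are held together for 30 min. Pairs from different cages are then placed in a small litter-floored cage, and face-to-face interaction is timed visually for 3 min. Comparison with the daily control by two-tailed Wilcoxon rank sum, p<0.05.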

Mus musculus [25] = assay: Behavioral time in mouse face to face assay at 30 umol/kg administered subcutaneously (*P<0.05); assay type: functional; outline: as §7
Mus musculus [26] = assay: Behavioral time in mouse face to face assay at 3.0 umol/kg administered subcutaneously; assay type: functional; outline: as §7
Mus musculus [27] = assay: Behavioral time in mouse isolation-induced aggression behavioral assay at 30 umol/kg administered intraperitoneally (*P<0.05); assay type: functional
Outline: (§8)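 Isolated male CF-1 resident mice, housed singly ≥1 month and weighing 28-30 g at testing, were dosed ip or orally in 0.25% methylcellulose or 0.1% citric acid. Dosing was blind, 6 per group (n=12 vehicle). After 30 min an untreated group-housed intruder was introduced. Latency to fighting was recorded, capped at 600 s. Residents rested ≥3 days before reuse. Wilcoxon rank sum.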

Mus musculus [28] = assay: Behavioral time in mouse isolation-induced aggression behavioral assay at 9.1 umol/kg administered intraperitoneally (*P<0.05); assay type: functional; outline: as §8
Mus musculus [29] = assay: Behavioral time in mouse face to face assay at dose of 0 umol/kg administered; assay type: functional; outline: as §7
Mus musculus [30] = assay: Behavioral time in mouse isolation-induced aggression assay 0 umol/kg administered intraperitoneally; assay type: functional; outline: as §8
Mus musculus [31] = assay: Behavioral time in mouse isolation-induced aggression assay 0.3 umol/kg administered intraperitoneally; assay type: functional; outline: as §8
Mus musculus [32] = assay: Behavioral time in mouse isolation-induced aggression assay at 0 umol/kg administered intraperitoneally; assay type: functional; outline: as §8
Mus musculus [33] = assay: Behavioral time in mouse isolation-induced aggression assay at 0.9 umol/kg administered intraperitoneally; assay type: functional; outline: as §8
Mus musculus [34] = assay: Behavioral time in mouse isolation-induced aggression assay at 3.0 umol/kg administered intraperitoneally (*P<0.05); assay type: functional; outline: as §8
Rattus norvegicus [35] = assay: Effect on the synthesis rate of dopamine (DOPA) accumulation at the dose of 3.0 umol/kg in the rat ventral limbic brain region; assay type: functional, Limbic system
Outline: (§9)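 Male Sprague-Dawley rats were given test drug or vehicle sc at time zero, then NSD 1015 (100 mg/kg ip) 15 min later. DOPA and 5-HTP were measured electrochemically by peak integration. Results are expressed as percent change from NSD 1015 plus saline controls. Groups of 6 vs control 6, unpaired t test.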

Rattus norvegicus [36] = assay: Effect on the synthesis rate of dopamine (DOPA) accumulation at the dose of 0.3 umol/kg in the rat ventral limbic brain region; assay type: functional, Limbic system; outline: as §9
Rattus norvegicus [37] = assay: Effect on the synthesis rate of 5 HTP accumulation at the dose 0.3 umol/kg in the rat ventral limbic brain region; assay type: functional, Limbic system; outline: as §9
Rattus norvegicus [38] = assay: Effect on the synthesis rate of 5 HTP accumulation at the dose of 3.0 umol/kg in the rat ventral limbic brain region (*P<0.05); assay type: functional, Limbic system; outline: as §9

`CCCN[C@@H]1CCc2cccc(OC)c2[C@H]1CC1CC1` was tested, and the ED50 (Mus musculus [1]) was 99 µmol/kg, the ED50 (Mus musculus [2]) was 13 µmol/kg and the Time (Mus musculus [3]) was 1.5 s. For the same molecule, the Time (Mus musculus [4]) was 2 s and 5 s, the Change (Rattus norvegicus [5]) was 18.7% and the Change (Rattus norvegicus [6]) was -43.7%.
For `COc1cccc2c1[C@H](CC1CC1)[C@H](NCC1CC1)CC2`, the ED50 (Mus musculus [7]) was > 93 µmol/kg, the ED50 (Mus musculus [2]) was 23 µmol/kg and the TMP.decrease (Mus musculus [8]) was 6.8 degrees F.
With `C=CCN[C@@H]1CCc2cccc(OC)c2[C@@H]1CC1CC1` the ED50 (Mus musculus [2]) was 32 µmol/kg and the TMP.decrease (Mus musculus [8]) was 7.1 degrees F.
Molecule `C=CCN(CCC)[C@@H]1CCc2cccc(OC)c2C1=C` has a Max decrease (Felis catus [9]) of 20, a Max decrease (Felis catus [10]) of 51 and a BP (Felis catus [11]) of 59%. The ED50 (Felis catus [12]) was 0.91 µmol/kg, the ED50 (Mus musculus [2]) was > 97 µmol/kg and the Time (Mus musculus [13]) was 2.5 s. The Time (Mus musculus [3]) was 1.9 s, the Time (Mus musculus [14]) was 61 s and the Time (Mus musculus [15]) was 1.9 s. The Time (Mus musculus [16]) was 56 s, the Time (Mus musculus [17]) was 416 s and the Time (Mus musculus [4]) was 0.7 s. The TMP.decrease (Mus musculus [8]) was 3.6 degrees F, the Change (Rattus norvegicus [18]) was -36% and the Change (Rattus norvegicus [19]) was -52%.
`CCC[C@H]1c2c(cccc2OC)CC[C@H]1N(CCC)CCC` was tested, and the Max decrease (Felis catus [10]) was 87, the Max decrease (Felis catus [11]) was 137 and the ED50 (Felis catus [12]) was > 2.94 µmol/kg. The ED50 (Mus musculus [2]) was 51 µmol/kg, the TMP.decrease (Mus musculus [8]) was 2.8 degrees F and the Change (Rattus norvegicus [20]) was -14%. It also gave a Change (Rattus norvegicus [21]) of -3.9%.
With `C=CCN[C@@H]1CCc2cccc(OC)c2[C@H]1CC1CC1` (relative stereo) the ED50 (Mus musculus [7]) was > 97 µmol/kg, the ED50 (Mus musculus [2]) was 24 µmol/kg and the TMP.decrease (Mus musculus [8]) was 6.2 degrees F.
For `C=CCN[C@@H]1CCc2cccc(OC)c2[C@H]1CC=C` (relative stereo), the Max decrease (Felis catus [9]) was 10, the Max decrease (Felis catus [10]) was 45 and the BP (Felis catus [11]) was 59%. For the same molecule, the ED50 (Felis catus [12]) was 1.19 µmol/kg, the ED50 (Mus musculus [1]) was 79 µmol/kg and the ED50 (Mus musculus [2]) was 5.9 µmol/kg. For the same molecule, the TMP.decrease (Mus musculus [8]) was 11.5 degrees F and 6.6 degrees F.
`C=CC[C@@H]1c2c(cccc2OC)CC[C@H]1NCC1CC1` (relative stereo) showed a Max decrease (Felis catus [9]) of 21, a Max decrease (Felis catus [10]) of 46 and a BP (Felis catus [22]) of 65%. For the same molecule, the ED50 (Felis catus [12]) was 0.81 µmol/kg, the ED50 (Mus musculus [1]) was > 97 µmol/kg and the ED50 (Mus musculus [2]) was 10 µmol/kg. For the same molecule, the TMP.decrease (Mus musculus [8]) was 11.5 degrees F.
With `CCCN(CCC)C1CCc2cccc(O)c2C1` (configuration not stated) [8-OH-DPAT] the Max decrease (Felis catus [9]) was 2, the Max decrease (Felis catus [10]) was 57 and the “BP (ED50)” value (Felis catus [23]) was 66%. For the same molecule, the ED50 (Felis catus [12]) was 0.03 µmol/kg, the ED50 (Mus musculus [1]) was 9.7 µmol/kg and the ED50 (Mus musculus [2]) was 1 µmol/kg. The Time (Mus musculus [24]) was 5 s, the Time (Mus musculus [25]) was 4.4 s and the Time (Mus musculus [26]) was 1.6 s. It also gave a Time (Mus musculus [27]) of 351 s, a Time (Mus musculus [28]) of 437 s and a Time (Mus musculus [29]) of 1.1 s. It also gave a Time (Mus musculus [30]) of 6 s, a Time (Mus musculus [31]) of 11 s and a Time (Mus musculus [32]) of 177 s. For the same molecule, the Time (Mus musculus [33]) was 20 s, the Time (Mus musculus [34]) was 310 s and the TMP.decrease (Mus musculus [8]) was 7.2 degrees F and 7.5 degrees F. It also gave a Change (Rattus norvegicus [35]) of 3.2%, a Change (Rattus norvegicus [36]) of 16% and a Change (Rattus norvegicus [37]) of -37%. For the same molecule, the Change (Rattus norvegicus [38]) was -48%.
